Here are results for 7 molecules from ChEMBL document CHEMBL1629457 (J Med Chem, 2010).

As a reminder, the half-life is the time in which the quantity being followed falls by half. One may read the EC50 as the concentration needed to bring the measured effect to its halfway point. As a reminder, the Ki is the dissociation constant of the complex between target and ligand, obtained from inhibition or displacement.

Data set [1] can be described thus: Half life in […] by LC/MS and RP-HPLC method. The note with it: human. It is filed as ADME, cell-free, Serum. A digest of the protocol:
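Human plasma pre-warmed 30 min at 37 °C. Peptide (0.3 mM stock in 0.1 M phosphate, pH 7.2) added at 50 μL per 300 μL plasma, then incubated at 37 °C. Samples taken at 1, 2, 3, 4, 12, 24 and 48 h and quenched in ACN/NaCl/TFA extraction buffer. Analysed by RP-HPLC and LC-MS. Half-life from a one-phase decay fit, n = 3-6.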

In data set [2] the target is T1, Oxytocin receptor (Homo sapiens, UniProt P30559).
T1 sequence (P30559 whole entry): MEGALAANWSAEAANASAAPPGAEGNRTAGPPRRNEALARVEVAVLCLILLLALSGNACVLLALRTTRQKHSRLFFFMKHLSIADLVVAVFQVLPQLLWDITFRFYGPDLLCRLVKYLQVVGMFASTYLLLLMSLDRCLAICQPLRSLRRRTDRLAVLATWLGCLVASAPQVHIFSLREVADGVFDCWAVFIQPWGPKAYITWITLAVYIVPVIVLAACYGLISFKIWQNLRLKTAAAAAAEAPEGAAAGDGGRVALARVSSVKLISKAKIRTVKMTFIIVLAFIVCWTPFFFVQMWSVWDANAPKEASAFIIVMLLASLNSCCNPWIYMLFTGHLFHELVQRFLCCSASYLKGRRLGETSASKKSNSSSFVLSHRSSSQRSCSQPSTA
Kind of data set: Activity at oxytocin receptor expressed in COS1 cells assessed as IP-one generation by HTRF assay. It is filed as cell-based, COS-1. In a few lines: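 Human OTR transiently transfected into COS-1 cells (Lipofectamine2000, DNA ratio 2); assayed 48 h post-transfection. Cells stimulated with increasing compound concentrations in HEPES buffer containing 50 mM LiCl, pH 7.4, 1 h at 37 °C, 5% CO2. Lysed with HTRF reagents (Eu cryptate anti-IP-one antibody, d2-IP-one), 1 h room temperature. Read 665/590 nm after 340 nm excitation. EC50; triplicates, n = 3-6.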

In data set [3] the target is T1, Oxytocin receptor. Kind of data set: Displacement of [3H]OT from oxytocin receptor expressed in COS1 cells. In kind it is cell-based, COS-1. A digest of the protocol:
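Membranes from COS-1 cells transiently transfected with OTR, harvested 48 h post-transfection; 5 μg protein per well. Incubated with 2 nM [3H]OT and competitor (10 pM to 10 μM) on scintillation proximity beads in buffer with 0.1% BSA. Shaken 1 h at room temperature, then scintillation counted.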
On the technique in general: In a radioligand displacement assay an active substance lowers the binding of a labelled ligand.

Each structure is given as a SMILES string. Bridge positions count the residues as written; N and C are the ends. Peptide text beside a SMILES is read from it. Some results are limits rather than exact numbers.

In data set [1], `CC[C@@H](C)[C@H]1NC(=O)[C@@H](CCC(N)=O)NC(=O)[C@@H](CC(N)=O)NC(=O)[C@H](NC(=O)[C@H]2CCCN2C(=O)[C@@H](CC(C)C)NC(=O)CN)CSSC[C@H](C(=O)O)NC(=O)[C@@H](Cc2ccc(O)cc2)NC1=O` had a half-life of 5.5 h. For the same molecule, the EC50 in data set [2] is > 100000 nM. Further, the inhibition constant (Ki) in data set [3] is > 100000 nM.
`CC[C@H](C)[C@@H]1NC(=O)[C@H](Cc2ccc(O)cc2)NC(=O)[C@@H](N)CSSC[C@@H](C(=O)N2CCC[C@H]2C(=O)N[C@@H](CC(C)C)C(=O)NCC(N)=O)NC(=O)[C@H](CC(N)=O)NC(=O)[C@H](CCC(N)=O)NC1=O` [OXYTOCIN]: the half-life in data set [1] was 11.6 h.
As to `CC[C@H](C)[C@@H]1NC(=O)[C@H](Cc2ccc(O)cc2)NC(=O)[C@@H](N)CS[Se]C[C@@H](C(=O)N2CCC[C@H]2C(=O)N[C@@H](CC(C)C)NCC(N)=O)NC(=O)[C@H](CC(N)=O)NC(=O)[C@H](CCC(N)=O)NC1=O`, the 50% effective concentration (EC50) in data set [2] stood at 154 nM. The inhibitory constant (Ki) in data set [3] was found to be 0.72 nM.
On to `CC[C@H](C)[C@@H]1NC(=O)[C@H](Cc2ccc(O)cc2)NC(=O)[C@@H]2CSSC[C@H](NC(=O)[C@H](CC(N)=O)NC(=O)[C@H](CCC(N)=O)NC1=O)C(=O)N1CCC[C@H]1C(=O)N[C@@H](CC(C)C)C(=O)NCC(=O)N[C@@H](C)C(=O)NCC(=O)N[C@@H](C)C(=O)NCC(=O)N[C@@H](C)C(=O)NCC(=O)N2` (cyclo(AGAGAGCYIQNCPLG); disulfide 7-12), for which, in data set [1], the half-life was > 48 h. Further, the concentration giving a half-maximal response (EC50) in data set [2] was > 100000 nM. The inhibition constant (Ki) in data set [3] is > 100000 nM.
As for `CC[C@H](C)[C@@H]1NC(=O)[C@H](Cc2ccc(O)cc2)NC(=O)[C@@H](N)C[Te][Te]C[C@@H](C(=O)N2CCC[C@H]2C(=O)N[C@@H](CC(C)C)NCC(N)=O)NC(=O)[C@H](CC(N)=O)NC(=O)[C@H](CCC(N)=O)NC1=O`, in data set [1], the half-life is 24.2 h. Besides, the concentration for a half-maximal effect (EC50) in data set [2] worked out at 27.3 nM. This molecule registered a Ki in data set [3] of 7.6 nM.
Regarding `NC(=O)CC[C@@H]1NC(=O)[C@H](Cc2ccccc2)NC(=O)[C@H](Cc2ccc(O)cc2)NC(=O)[C@@H](N)CSSC[C@@H](C(=O)N2CCC[C@H]2C(=O)N[C@@H](CCCN=C(N)N)C(=O)NCC(N)=O)NC(=O)[C@H](CC(N)=O)NC1=O` [VASOPRESSIN], the half-life in data set [1] was 1.7 h.
`CC[C@H](C)[C@@H]1NC(=O)[C@H](Cc2ccc(O)cc2)NC(=O)[C@@H]2CSSC[C@H](NC(=O)[C@H](CC(N)=O)NC(=O)[C@H](CCC(N)=O)NC1=O)C(=O)N1CCC[C@H]1C(=O)N[C@@H](CC(C)C)C(=O)NCC(=O)N2`: the half-life in data set [1] was > 48 h. Further, the half-maximal effective concentration (EC50) in data set [2] was > 100000 nM. The inhibition constant (Ki) in data set [3] is 1400 nM.
